# Screening data: PubChem, Johns Hopkins Ion Channel Center
# This is a sample that favours compounds with a hit; in the whole collection about 3.8% have one here.
# Kir21 block: Kir2.1 (mouse) channel inhibition | HEK293-Kir2.1, FluxOR thallium flux fluorescence; active compounds read low | B-score at 10 µM | 0.85% of 310,000 active | AID 1672;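 active means fluorescence ratio B-score at or below minus 3 SD of library scores, with starting-brightness B-score within 2 SD, cut at about -4.2 in these data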;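 further: channel flux triggered by added potassium and thallium sulfate stimulus; B-score of peak minus minimum fluorescence over baseline after thallium stimulus; more negative B-score means stronger Kir2.1 block with less thallium influx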
# hERG protect: compounds protecting human hERG from proarrhythmic drug block; AID 1511; activation (rescue from dofetilide block), less the hit threshold, % at 10 µM; CHO-hERG, FluxOR thallium flux, dofetilide IC70 present; 0.51% of 310,000 active;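 active means activation above the mean of controls blocked by dofetilide plus 5 SD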;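 further: thallium influx through hERG after potassium depolarization seen as dye fluorescence rise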
# KCNK9 block: human KCNK9 channel inhibition. 1.2% of 310,000 active. HEK293 KCNK9, FluxOR thallium flux fluorescence; active compounds read low. B-score at 10 µM;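 active means ratio B-score over 3 SD below the library mean, with starting fluorescence within 5 SD of its mean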;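 further: negative B-score means less thallium flux so channel inhibition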
# KCNQ1 block: human KCNQ1 channel inhibition; P51787; B-score at 10 µM; 1.3% of 310,000 active; CHO-K1 KCNQ1, FluxOR thallium flux fluorescence; active compounds read high;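 active means compounds whose thallium flux B-score, printed positive for inhibition, exceeds three library SD while starting fluorescence stays within three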;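 further: channel opened by potassium depolarization with thallium stimulus after 20 min compound exposure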
# Target sequence (P51787 whole entry, looked up): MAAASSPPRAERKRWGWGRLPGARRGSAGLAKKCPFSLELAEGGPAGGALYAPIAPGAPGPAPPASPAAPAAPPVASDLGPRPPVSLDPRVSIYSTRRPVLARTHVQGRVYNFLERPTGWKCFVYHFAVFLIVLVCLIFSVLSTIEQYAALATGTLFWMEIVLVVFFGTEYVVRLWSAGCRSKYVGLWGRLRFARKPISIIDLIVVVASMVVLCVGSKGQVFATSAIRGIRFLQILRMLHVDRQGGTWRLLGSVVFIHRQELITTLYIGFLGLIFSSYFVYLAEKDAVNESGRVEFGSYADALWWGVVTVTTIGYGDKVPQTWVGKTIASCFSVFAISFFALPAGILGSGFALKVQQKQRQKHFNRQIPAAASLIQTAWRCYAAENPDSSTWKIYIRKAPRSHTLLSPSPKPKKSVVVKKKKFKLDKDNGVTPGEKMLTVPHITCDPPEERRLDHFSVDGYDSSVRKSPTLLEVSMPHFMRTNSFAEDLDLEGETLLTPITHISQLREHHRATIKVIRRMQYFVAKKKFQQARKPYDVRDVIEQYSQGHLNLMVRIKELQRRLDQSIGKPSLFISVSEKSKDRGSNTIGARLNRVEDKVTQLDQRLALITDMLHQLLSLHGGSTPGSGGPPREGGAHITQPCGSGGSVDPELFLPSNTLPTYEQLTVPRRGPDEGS
# KCNK3 block: human KCNK3 channel inhibition, primary screen. CHO-KCNK3 thallium flux, FluxOR fluorescence; active compounds read low. B-score at 10 µM. 0.84% of 340,000 active. O14649;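 active means B-score under library mean minus 4 SD, starting fluorescence ratio at most library mean plus 5 SD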;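 further: more negative B-score means stronger inhibition of thallium flux through KCNK3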
# KCNQ1 act: human KCNQ1 channel potentiation or activation; P51787; CHO-K1 KCNQ1, thallium flux FluxOR fluorescence; active compounds read high; B-score at 10 µM; 0.35% of 310,000 active; AID 2648;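 active means fluorescence ratio B-score, a plate-corrected score, at least three library SD, with initial intensity B-score within 5 SD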
#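 System: Stable KCNQ1 CHO-K1 line | Incubation: 90 min dye loading and 20 min compound exposure, both at room temperature | Measure: Ratio B score | Medium: Assay buffer for compound exposure, DMSO matched across wells | Compound dosing: Single-concentration screen | Probe or stimulus: K+/Tl+ depolarizing stimulus | Measured by: Kinetic FluxOR fluorescence, 10 s baseline plus 110 s post-stimulus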
# KCNK9 block conf: confirmation of human KCNK9 potassium channel inhibitors; AID 492992; HEK293 KCNK9 cells, FluxOR thallium flux fluorescence; 43% of 4,900 active; inhibition, % at 10 µM; shares compounds with KCNK9 block;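 active means thallium signal inhibited by more than 5 SD of the compound-free buffer control wells, on both duplicate plates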;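 further: 0% = assay buffer control wells without compound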
# Kir2-1 spec: mouse Kir2.1 off-target activity of KCNK9 modulators. shares compounds with KCNK9 block. Kir2.1 cells, FluxOR thallium flux fluorescence. inhibition, % at 10 µM. 4% of 4,900 active;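 active means thallium signal drop more than 5 SD beyond the mean of the no-compound control wells, seen in both duplicate plates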;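 further: signal is fluorescence rise after thallium addition divided by baseline fluorescence; plate controls were assay buffer only for no effect and full block by chlorpromazine control for full effect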
# HEK293 Tl ctr: non-induced cell nonspecific activity of KCNK9 modulators; shares compounds with KCNK9 block; non-induced KCNK9-HEK293, FluxOR thallium flux; inhibition, % at 10 µM; 40% of 4,900 active; AID 492997;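 active means thallium signal drop beyond 5 SD of the untreated control mean, on both duplicate plates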;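 further: plate controls were buffer only IC0 wells for no effect and SID17386958 at its maximal inhibitory level for full effect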
# * marks the source's active call; other numbers are inactive results; i = inactive; . = no result shown.
SMILES,Kir21 block,hERG protect,KCNK9 block,KCNQ1 block,KCNK3 block,KCNQ1 act,KCNK9 block conf,Kir2-1 spec,HEK293 Tl ctr
CCn1c(C(=O)N2CCc3ccccc3C2)cc2sccc21,-0.23,-11,i,i,i,i,i,i,i
CC1CCCN(c2nc(-c3cccnc3)nc3scc(-c4ccccc4)c23)C1 (stereo not drawn),-0.22,-15,-9.1*,i,i,i,35%*,i,35%*
COc1ccccc1CNC(=O)CCCN1C(=O)COc2ccc(C)cc21,-0.55,-8,i,i,i,i,i,i,i
O=C(/C=C/c1cn(CC(O)CN2CCCCC2)c2ccccc12)c1ccccc1 (stereo not drawn),-4,-21,i,i,i,i,.,.,.
CC/C(=N/Nc1ccccc1Cl)c1cnnc(-c2ccccc2)n1,-0.4,-17,-13*,i,i,i,i,i,38%*
Clc1ccc(-c2csc3ncnc(N4CCc5ccccc5C4)c23)cc1,-0.48,-14,-10*,i,i,i,45%*,i,40%*
Cc1ccccc1CN1CCN(S(=O)(=O)c2cccc3nsnc23)CC1,1.1,-6,i,i,i,i,i,i,i
Cc1cc(NC(=O)C(C)SCC(=O)N(C)Cc2ccccc2F)no1 (stereo not drawn),.,.,.,.,i,.,.,.,.
CC[C@]12C(=O)N(C)C[C@H]([C@@H]3C(=O)N(C)C(=O)[C@@H]31)N2C(=O)c1ccc(C(C)(C)C)cc1,.,.,.,.,i,.,.,.,.
CC(=O)Nc1ccc(CN2CCCC(C(=O)c3cccc(C(F)(F)F)c3)C2)cc1 (stereo not drawn),-0.88,-11,i,i,i,i,.,.,.
COc1cccc(CN2CC(C(=O)NCc3ncc(C)[nH]3)CCC2=O)c1 (stereo not drawn),-1.5,-6,i,i,i,i,.,.,.
C=CCNC(=S)NNC(=O)c1ccccc1OCC,-1.6,-10,i,i,i,i,.,.,.
COc1cccc(C(=O)NCC(=O)OCC(=O)NC2CCCCC2)c1,.,.,.,.,i,.,.,.,.
CC(C)c1cc(C(C)C)c(S(=O)(=O)N2CCNCC2)c(C(C)C)c1,-1.9,2,i,i,i,i,.,.,.
CCCOC(=O)Cn1cnc2scc(-c3ccc(C)cc3)c2c1=O,0.9,-8,i,i,i,i,i,i,i
CC1CCCCC1NC(=O)c1cccc(S(=O)(=O)N2CCN(Cc3ccccc3)CC2)c1 (stereo not drawn),1,-12,i,i,i,i,i,i,i
CC1(C)C(C=C(Cl)Cl)C1C(=O)N/N=C/c1ccccc1F (stereo not drawn),-1.7,-13,-9.5*,i,i,i,i,i,27%*
CCN1CCN(Cc2c(C(=O)N/N=C(\C)c3ccc(Cl)c(Cl)c3)nnn2-c2nonc2N)CC1,2.1,-8,i,i,.,i,.,.,.
O=c1c(Cc2ccc(Cl)cc2)c(O)ccn1Cc1cccc(Cl)c1,-0.19,-10,i,i,i,i,i,i,i
CC(=O)Nc1cccc(NC(=O)Nc2ccc(C)c(Cl)c2)c1,2,0,i,i,i,i,.,.,.
COc1ccccc1C(=O)N1c2ccccc2Sc2ccccc21,0.59,-10,-14*,i,i,i,54%*,i,42%*
COc1cccc(OCCOCCOc2ccc(C)cc2[N+](=O)[O-])c1,0.02,-10,i,i,i,i,i,i,i
CC1CCN(C(=O)c2nc[nH]c2C(=O)N2CCC(C)CC2)CC1,.,.,.,.,i,.,.,.,.
Cc1cccn2c(NCc3ccc4c(c3)OCO4)c(-c3ccc(O)cc3)nc12,0.19,-5,i,i,i,i,.,.,.
CN(C)CCC1c2ccc(Cl)cc2CCc2cccnc21 (stereo not drawn) (tested in a mixture with another compound),-0.51,-3,i,i,i,i,.,.,.
SMILES,Kir21 block,hERG protect,KCNK9 block,KCNQ1 block,KCNK3 block,KCNQ1 act,KCNK9 block conf,Kir2-1 spec,HEK293 Tl ctr
OCC1(Cc2cccc(Cl)c2)CCCN(Cc2sc(N3CCCC3)nc2Cl)C1 (stereo not drawn),0.04,-12,i,i,i,i,i,i,i
CCC1CCCCN1CCCNC(=O)Cn1ncn2nc(-c3ccc(OC)cc3)cc2c1=O (stereo not drawn),-1.1,-12,i,i,i,i,.,.,.
COc1ccccc1N1CCN(C(=O)CSc2nc3ccccc3[nH]2)CC1,0.96,-11,i,i,i,i,.,.,.
CCC1CCCCN1C(=O)c1cc(S(=O)(=O)N2CCOCC2)ccc1C (stereo not drawn),.,.,.,.,i,.,.,.,.
CC(=O)Nc1cccc(NC(=O)CS(=O)(=O)c2cn(CC(=O)N(C(C)C)C(C)C)c3ccccc23)c1,-0.45,-7,i,i,i,i,.,.,.
O=C1NN(c2ccccc2)C(=O)/C1=C/c1ccc(-c2ccc(C(=O)O)cc2)o1,1.4,-2,i,i,i,i,.,.,.
CSc1nc2nc(C)c(C/C=C/c3ccccc3)c(=O)n2[nH]1,-0.06,-7,i,i,i,i,.,.,.
CCOC(=O)c1oc2ccccc2c1NC(=O)c1ccccc1OC,-0.02,-16,-8.9*,i,i,i,34%*,i,i
O=C(NCCCc1ccccc1)c1cc(COc2ccc(F)cc2Cl)on1,-1.1,-8,i,6*,i,i,i,i,i
Cc1cccc(OCc2nn[nH]n2)c1C,-0.41,-10,i,i,i,i,.,.,.
CCOC(=O)C(C)C(C)=O (stereo not drawn),.,.,.,.,i,.,.,.,.
CCOc1cc(/C=N/O)ccc1OCc1ccc(F)cc1,-0.79,-4,i,i,i,i,.,.,.
COc1cc(C2C(C#N)=C(N)Oc3cc(N(C)C)ccc32)cc2c1OCO2 (stereo not drawn),-1.7,-12,-8.6*,i,i,i,34%*,i,54%*
O=S(=O)(c1cccc(S(=O)(=O)N2CCCC2)c1)N1CCCCC1,-0.37,-8,i,i,i,i,.,.,.
